By CC50 is commonly meant the concentration at which the toxic effect on the cells reaches its halfway point.

The text below walks through data of ChEMBL document CHEMBL4732243, “Design, synthesis, and structure activity relationship analysis of new betulinic acid derivatives as potent HIV inhibitors” (Eur J Med Chem, 2021).

Data set [1] has as its system MT4. The experiment in a line: Cytotoxicity against human MT4 cells assessed as reduction in cell viability incubated for 2 days by CytoTox-Glo cytotoxicity assay. In kind it is cell-based. Conditions: mt4, 48 h, time 2 day. In outline: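 Mock-infected MT-4 cells cultured 2 days with a range of compound concentrations. Viability measured by CytoTox-Glo, following the kit protocol, as percent viable cells. CC50 is the concentration giving a 50% reduction in cell viability.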

Data set [2] concerns Human immunodeficiency virus 1. The experiment in a line: Antiviral activity against HIV-1 NL4-3 infected in human MT4 cells assessed as reduction in p24 gag protein incubated for 4 days by ELISA. In kind it is functional, organism-based. To be noted: Human immunodeficiency virus 1, NL4-3, MT4, 96 h. An outline of the steps: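 MT-4 cells infected with HIV-1 NL4-3 at MOI 0.01, serial compound concentrations, in 96-well format. Supernatant p24 antigen measured by capture ELISA on day 4 post-infection. IC50 is the concentration that inhibits NL4-3 replication by 50%. Bevirimat run in parallel as the reference.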
(In general: An ELISA detects its analyte on a solid surface through an enzyme-linked reagent.)

Take `C=C(C)[C@@H]1CC[C@]2(C(=O)N3CCN(C(=O)/C=C/c4ccc(OCOC)c(OCOC)c4)CC3)CC[C@]3(C)[C@H](CC[C@@H]4[C@@]5(C)CC[C@H](OC(=O)CC(C)(C)C(=O)O)C(C)(C)[C@@H]5CC[C@]43C)[C@@H]12`: the CC50 in data set [1] is over 2000 nM.

On to `C=C(C)[C@@H]1CC[C@]2(C(=O)N3CCN(C(=O)/C=C/c4ccc(OC)c(OC)c4)CC3)CC[C@]3(C)[C@H](CC[C@@H]4[C@@]5(C)CC[C@H](OC(=O)CC(C)(C)C(=O)O)C(C)(C)[C@@H]5CC[C@]43C)[C@@H]12`, for which the CC50 in data set [1] is over 2000 nM.

Turning to `C=C(C)[C@@H]1CC[C@]2(C(=O)N3CCN(CCCCC(=O)N4CCN(C(=O)/C=C/c5ccc6c(c5)OCO6)CC4)CC3)CC[C@]3(C)[C@H](CC[C@@H]4[C@@]5(C)CC[C@H](OC(=O)CC(C)(C)C(=O)O)C(C)(C)[C@@H]5CC[C@]43C)[C@@H]12`, in data set [1], the CC50 is over 2000 nM.

With `C=C(C)[C@@H]1CC[C@]2(C(=O)N3CCN(C(=O)/C=C/c4ccc(OCCCCCCCC)c(OC)c4)CC3)CC[C@]3(C)[C@H](CC[C@@H]4[C@@]5(C)CC[C@H](OC(=O)CC(C)(C)C(=O)O)C(C)(C)[C@@H]5CC[C@]43C)[C@@H]12`, the IC50 in data set [2] (read-out: IC50) was over 1000 nM.

As to `C=C(C)[C@@H]1CC[C@]2(C(=O)N3CCN(C(=O)/C=C/c4ccc(O)c(OCCCCCCCC)c4)CC3)CC[C@]3(C)[C@H](CC[C@@H]4[C@@]5(C)CC[C@H](OC(=O)CC(C)(C)C(=O)O)C(C)(C)[C@@H]5CC[C@]43C)[C@@H]12`, the IC50 in data set [2] (read-out: IC50) is over 1000 nM.

As to `C=C(C)[C@@H]1CC[C@]2(C(=O)N3CCN(C(=O)/C=C/c4cccc(C(F)(F)F)c4)CC3)CC[C@]3(C)[C@H](CC[C@@H]4[C@@]5(C)CC[C@H](OC(=O)CC(C)(C)C(=O)O)C(C)(C)[C@@H]5CC[C@]43C)[C@@H]12`, the IC50 is 560 nM in data set [2] (read-out: IC50) and 562 nM in data set [2] (read-out: pIC50 (converted)). The CC50 in data set [1] is over 2000 nM.

For `C=C(C)[C@@H]1CC[C@]2(C(=O)N3CCN(C(=O)/C=C/c4cc(OC)c(OC)c(OC)c4)CC3)CC[C@]3(C)[C@H](CC[C@@H]4[C@@]5(C)CC[C@H](OC(=O)CC(C)(C)C(=O)O)C(C)(C)[C@@H]5CC[C@]43C)[C@@H]12`, the IC50 in data set [2] (read-out: IC50) was 41 nM; in data set [2] (read-out: pIC50 (converted)) it was 40.7 nM. In data set [1], the cytotoxic concentration (CC50) is over 2000 nM.

With `C=C(C)[C@@H]1CC[C@]2(C(=O)N3CCN(C(=O)/C=C/c4ccc(N(C)C)cc4)CC3)CC[C@]3(C)[C@H](CC[C@@H]4[C@@]5(C)CC[C@H](OC(=O)CC(C)(C)C(=O)O)C(C)(C)[C@@H]5CC[C@]43C)[C@@H]12`, the IC50 is 27 nM in data set [2] (read-out: IC50) and 26.9 nM in data set [2] (read-out: pIC50 (converted)). Moreover, the cytotoxic concentration (CC50) in data set [1] was over 2000 nM.

`C=C(C)[C@@H]1CC[C@]2(C(=O)CC(=O)CC(C)(C)C(=O)O)CC[C@]3(C)[C@H](CC[C@@H]4[C@@]5(C)CC[C@H](OC(=O)/C=C/c6ccc(OCOC)c(OCOC)c6)C(C)(C)[C@@H]5CC[C@]43C)[C@@H]12`: in data set [2] (read-out: IC50), the IC50 is over 1000 nM.

Consider `C=C(C)[C@@H]1CC[C@]2(C(=O)N3CCN(C(=O)/C=C/c4ccc(OCOC)c(OCCCCCCCC)c4)CC3)CC[C@]3(C)[C@H](CC[C@@H]4[C@@]5(C)CC[C@H](OC(=O)CC(C)(C)C(=O)O)C(C)(C)[C@@H]5CC[C@]43C)[C@@H]12`, for which the IC50 in data set [2] (read-out: IC50) was over 1000 nM.

With `C=C(C)[C@@H]1CC[C@]2(C(=O)O)CC[C@]3(C)[C@H](CC[C@@H]4[C@@]5(C)CC[C@H](OC(=O)/C=C/c6ccc7c(c6)OCO7)C(C)(C)[C@@H]5CC[C@]43C)[C@@H]12`, the IC50 in data set [2] (read-out: IC50) is over 1000 nM.

As for `C=C(C)[C@@H]1CC[C@]2(CN3CCN(C(=O)/C=C/c4ccc5c(c4)OCO5)CC3)CC[C@]3(C)[C@H](CC[C@@H]4[C@@]5(C)CC[C@H](OC(=O)CC(C)(C)C(=O)O)C(C)(C)[C@@H]5CC[C@]43C)[C@@H]12`, the IC50 in data set [2] (read-out: IC50) is over 1000 nM.

Regarding `C=C(C)[C@@H]1CC[C@]2(C(=O)N3CCN(C(=O)/C=C/c4ccccc4OC)CC3)CC[C@]3(C)[C@H](CC[C@@H]4[C@@]5(C)CC[C@H](OC(=O)CC(C)(C)C(=O)O)C(C)(C)[C@@H]5CC[C@]43C)[C@@H]12`, the IC50 in data set [2] (read-out: IC50) and in data set [2] (read-out: pIC50 (converted)) was 170 nM throughout. Also, in data set [1], the CC50 is over 2000 nM.

In the case of `C=C(C)[C@@H]1CC[C@]2(C(=O)CC(=O)CC(C)(C)C(=O)O)CC[C@]3(C)[C@H](CC[C@@H]4[C@@]5(C)CC[C@H](OC(=O)/C=C/N6CCN(C(=O)OC(C)(C)C)CC6)C(C)(C)[C@@H]5CC[C@]43C)[C@@H]12`, in data set [2] (read-out: IC50), the IC50 is over 1000 nM.

Turning to `C=C(C)[C@@H]1CC[C@]2(C(=O)N3CCN(C(=O)/C=C/c4ccc(Cl)cc4)CC3)CC[C@]3(C)[C@H](CC[C@@H]4[C@@]5(C)CC[C@H](OC(=O)CC(C)(C)C(=O)O)C(C)(C)[C@@H]5CC[C@]43C)[C@@H]12`, the IC50 in data set [2] (read-out: IC50) was 360 nM; in data set [2] (read-out: pIC50 (converted)), 363 nM. Further, in data set [1], the CC50 was over 2000 nM.

In the case of `C=C(C)[C@@H]1CC[C@]2(C(=O)N3CCN(C(=O)/C=C/c4ccc(OCCCCCCCC)c(OCCCCCCCC)c4)CC3)CC[C@]3(C)[C@H](CC[C@@H]4[C@@]5(C)CC[C@H](OC(=O)CC(C)(C)C(=O)O)C(C)(C)[C@@H]5CC[C@]43C)[C@@H]12`, in data set [2] (read-out: IC50), the IC50 is over 1000 nM.

Regarding `C=C(C)[C@@H]1CC[C@]2(C(=O)O)CC[C@]3(C)[C@H](CC[C@@H]4[C@@]5(C)CC[C@H](OC(=O)/C=C/c6ccc(OCOC)c(OCOC)c6)C(C)(C)[C@@H]5CC[C@]43C)[C@@H]12`, the IC50 in data set [2] (read-out: IC50) was over 1000 nM.

Turning to `C=C(C)[C@@H]1CC[C@]2(C(=O)OCCCCCCCCN3CCN(C(=O)/C=C/c4ccc5c(c4)OCO5)CC3)CC[C@]3(C)[C@H](CC[C@@H]4[C@@]5(C)CC[C@H](OC(=O)CC(C)(C)C(=O)O)C(C)(C)[C@@H]5CC[C@]43C)[C@@H]12`, in data set [2] (read-out: IC50), the IC50 was over 1000 nM.

In the case of `C=C(C)[C@@H]1CC[C@]2(C(=O)N3CCN(C(=O)/C=C/c4ccc(OC)cc4)CC3)CC[C@]3(C)[C@H](CC[C@@H]4[C@@]5(C)CC[C@H](OC(=O)CC(C)(C)C(=O)O)C(C)(C)[C@@H]5CC[C@]43C)[C@@H]12`, the figures for the IC50 in data set [2] (read-out: IC50) and in data set [2] (read-out: pIC50 (converted)) were 76 nM and 75.9 nM, respectively. Also, the CC50 in data set [1] was over 2000 nM.

For `C=C(C)[C@@H]1CC[C@]2(C(=O)N3CCN(C(=O)/C=C/c4ccc([N+](=O)[O-])cc4)CC3)CC[C@]3(C)[C@H](CC[C@@H]4[C@@]5(C)CC[C@H](OC(=O)CC(C)(C)C(=O)O)C(C)(C)[C@@H]5CC[C@]43C)[C@@H]12`, the IC50 in data set [2] (read-out: IC50) and in data set [2] (read-out: pIC50 (converted)) was 110 nM each time. In addition, the CC50 in data set [1] is over 2000 nM.

With `C=C(C)[C@@H]1CC[C@]2(C(=O)N3CCN(C(=O)CC(C)(C)C(=O)O)CC3)CC[C@]3(C)[C@H](CC[C@@H]4[C@@]5(C)CC[C@H](OC(=O)/C=C/c6ccc7c(c6)OCO7)C(C)(C)[C@@H]5CC[C@]43C)[C@@H]12`, the IC50 in data set [2] (read-out: IC50) is over 1000 nM.

As for `C=C(C)[C@@H]1CC[C@]2(C(=O)N3CCN(C(=O)/C=C/c4ccc(OCc5cccc(Cl)c5)c(OC)c4)CC3)CC[C@]3(C)[C@H](CC[C@@H]4[C@@]5(C)CC[C@H](OC(=O)CC(C)(C)C(=O)O)C(C)(C)[C@@H]5CC[C@]43C)[C@@H]12`, the IC50 in data set [2] (read-out: IC50) is over 1000 nM.

Consider `C=C(C)[C@@H]1CC[C@]2(C(=O)CC(C)=O)CC[C@]3(C)[C@H](CC[C@@H]4[C@@]5(C)CC[C@H](OC(=O)/C=C/N6CCN(C(=O)OC(C)(C)C)CC6)C(C)(C)[C@@H]5CC[C@]43C)[C@@H]12`, for which the IC50 in data set [2] (read-out: IC50) is over 1000 nM.

As to `C=C(C)[C@@H]1CC[C@]2(C(=O)N3CCN(C(=O)/C=C/c4ccc(OC)c(Cl)c4)CC3)CC[C@]3(C)[C@H](CC[C@@H]4[C@@]5(C)CC[C@H](OC(=O)CC(C)(C)C(=O)O)C(C)(C)[C@@H]5CC[C@]43C)[C@@H]12`, the IC50 is 130 nM in data set [2] (read-out: IC50) and 129 nM in data set [2] (read-out: pIC50 (converted)). For the same compound, in data set [1], the CC50 is over 2000 nM.

Regarding `C=C(C)[C@@H]1CC[C@]2(C(=O)N3CCN(C(=O)CC(C)(C)C(=O)O)CC3)CC[C@]3(C)[C@H](CC[C@@H]4[C@@]5(C)CC[C@H](Oc6ccc7c(c6)OCO7)C(C)(C)[C@@H]5CC[C@]43C)[C@@H]12`, the IC50 in data set [2] (read-out: IC50) was over 1000 nM.

With `C=C(C)[C@@H]1CC[C@]2(C(=O)N3CCN(C(=O)/C=C/c4cccc(OC)c4)CC3)CC[C@]3(C)[C@H](CC[C@@H]4[C@@]5(C)CC[C@H](OC(=O)CC(C)(C)C(=O)O)C(C)(C)[C@@H]5CC[C@]43C)[C@@H]12`, the IC50 is 150 nM in data set [2] (read-out: IC50) and 151 nM in data set [2] (read-out: pIC50 (converted)). Besides, the CC50 in data set [1] is over 2000 nM.

With `C=C(C)[C@@H]1CC[C@]2(C(=O)N3CCN(C(=O)CC(C)(C)C(=O)O)CC3)CC[C@]3(C)[C@H](CC[C@@H]4[C@@]5(C)CC[C@H](O)C(C)(C)[C@@H]5CC[C@]43C)[C@@H]12`, the IC50 in data set [2] (read-out: IC50) was over 1000 nM.

Turning to `C=C(C)[C@@H]1CC[C@]2(C(=O)N3CCN(C(=O)/C=C/c4cccc(OCc5cccc([N+](=O)[O-])c5)c4)CC3)CC[C@]3(C)[C@H](CC[C@@H]4[C@@]5(C)CC[C@H](OC(=O)CC(C)(C)C(=O)O)C(C)(C)[C@@H]5CC[C@]43C)[C@@H]12`, the values for the IC50 in data set [2] (read-out: IC50) and in data set [2] (read-out: pIC50 (converted)) were 580 nM and 575 nM, respectively. In data set [1], the CC50 is over 2000 nM.

As for `C=C(C)[C@@H]1CC[C@]2(C(=O)OCCCOC(=O)/C=C/c3ccc(N(C)C)cc3)CC[C@]3(C)[C@H](CC[C@@H]4[C@@]5(C)CC[C@H](OC(=O)CC(C)(C)C(=O)O)C(C)(C)[C@@H]5CC[C@]43C)[C@@H]12`, the IC50 in data set [2] (read-out: IC50) was over 1000 nM.

As for `C=C(C)[C@@H]1CC[C@]2(C(=O)O)CC[C@]3(C)[C@H](CC[C@@H]4[C@@]5(C)CC[C@H](OC(=O)CC(C)(C)C(=O)O)C(C)(C)[C@@H]5CC[C@]43C)[C@@H]12` [BEVIRIMAT], in data set [1], the CC50 was over 2000 nM.
